From PubChem BioAssay
SIRT5 inh: SIRT5 desuccinylase inhibitors, primary screen, biochemical, fluorescence imaging, single point, set 5 | NAD-dependent protein deacylase sirtuin-5, mitochondrial (Homo sapiens), Q9NXA8 | Purified SirT5, succinyl-peptide AMC, trypsin-coupled fluorescence | inhibition, % at 15 µM | actives 1.1% (n = 330,000); in the data active = inhibition above about 15%; inconclusive = no clear call, values can overlap the other calls
DENV2 CPE rescue: inhibitors of DENV2 cytopathic effect, primary screen, cell-based, plate reader, single concentration; DENV2-infected cells, cytopathic effect rescue; CPE inhibition, % at 9.99 µM; actives 1.7% (n = 350,000); in the data active = CPE inhibition above about 20%, passing the limit was not always enough; inconclusive = no clear call, values can overlap the other calls; tested in BHK-21 cells
E-selectin induc: E-selectin induction in HUVECs, primary screen, imaging, HUVEC, immunofluorescence imaging, single point; P16581; normalized: neutral wells 0, TNF-alpha wells 100; activation, % at 7.58 µM; actives 0.37% (n = 260,000);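 active = mean E-selectin-positive cell signal at least 10% of the positive control, reached in at least 60% of replicates, without over 20% cell loss; inconclusive = no rule given, readout overlaps actives, possibly toxicity-flagged; inactive = the rest, including those meeting only one limit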
Target sequence (P16581 whole entry, looked up): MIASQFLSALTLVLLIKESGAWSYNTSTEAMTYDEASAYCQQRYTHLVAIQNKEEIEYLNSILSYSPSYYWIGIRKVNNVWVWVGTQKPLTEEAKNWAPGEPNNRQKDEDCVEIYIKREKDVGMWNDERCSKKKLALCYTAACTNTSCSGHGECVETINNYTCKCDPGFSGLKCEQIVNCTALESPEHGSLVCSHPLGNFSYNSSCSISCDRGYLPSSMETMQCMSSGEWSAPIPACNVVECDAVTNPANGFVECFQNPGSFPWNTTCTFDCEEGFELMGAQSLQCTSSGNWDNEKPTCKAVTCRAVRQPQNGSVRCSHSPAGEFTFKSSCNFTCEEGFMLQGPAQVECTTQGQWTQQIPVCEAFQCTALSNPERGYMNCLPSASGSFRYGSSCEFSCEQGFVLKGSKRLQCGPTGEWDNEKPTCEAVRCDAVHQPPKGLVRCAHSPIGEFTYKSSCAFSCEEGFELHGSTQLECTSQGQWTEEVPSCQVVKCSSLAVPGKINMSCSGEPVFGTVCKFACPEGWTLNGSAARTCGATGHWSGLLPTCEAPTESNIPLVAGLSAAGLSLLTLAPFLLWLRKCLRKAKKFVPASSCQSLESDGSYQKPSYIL
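Test system: HUVEC; input: 3,000 HUVEC/well; measured by: immunofluorescence imaging; read-out: % PE-positive cells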
A number is an active result. Compounds with a hit are over-represented: about 2.8% of the library has one in this group of screens.

`Cc1cc(C(=O)N/N=C2/CC(C)CC(C)(C)C2)c(C)o1` (centres undefined) gave SIRT5 inh 41.3, DENV2 CPE rescue inactive and E-selectin induc inactive.
Screening O=C(C[C@@H]1C=C[C@@H](NC(=O)CN2CCOCC2)[C@H](CO)O1)NC1CCCCC1 returned SIRT5 inh 25.8, DENV2 CPE rescue inactive and E-selectin induc inactive.
Screening CCCC(=O)Nc1ccc2c(c1)OC[C@H](C)N(CCC(F)(F)F)C[C@H](C)[C@@H](OC)CN(C)C2=O returned SIRT5 inh inactive, DENV2 CPE rescue 30.5 and E-selectin induc inactive.
For C[C@@H]1CN([C@@H](C)CO)S(=O)(=O)c2ccc(-c3ccc(C(=O)N(C)C)cc3)cc2O[C@H]1CN(C)C(=O)C1CC1 the results were E-selectin induc inactive.
COCC(=O)N1CCCCN2[C@H](CO)[C@@H](c3ccc(-c4ccccc4)cc3)[C@H]2C1 was read as SIRT5 inh inactive, DENV2 CPE rescue 40 and E-selectin induc inactive.
`CC(C)NC(=O)N(C)C[C@@H]1Oc2cc(C#C[C@@H](C)O)ccc2S(=O)(=O)N([C@H](C)CO)C[C@H]1C` gave SIRT5 inh inactive, DENV2 CPE rescue inactive and E-selectin induc inactive.
COc1ccc(C2C3C=CCC(c4cccc(-c5ccc(C)cc5)c4)C3C(=O)N2Cc2ccccc2)cc1Cl (centres undefined) was read as DENV2 CPE rescue inactive and E-selectin induc inactive.
Screening COc1ccc(-c2cc(N3C(=O)Nc4ccccc4N3O)n[nH]2)cc1 returned E-selectin induc inactive.
Screening Nc1c(Cl)cc(-c2csc(N3CCCC3c3nc4cc(Cl)c(N5CCCCC5)cc4n3CCCO)n2)cc1Cl (centres undefined) returned SIRT5 inh 15.4, DENV2 CPE rescue inactive and E-selectin induc inactive.
CCCNC(=O)N(C)C[C@H]1Oc2ncc(C3=CCCCC3)cc2C(=O)N([C@H](C)CO)C[C@H]1C was read as SIRT5 inh inactive, DENV2 CPE rescue inactive and E-selectin induc inactive.
For CN1CCN(C(=O)C[C@@H]2CC[C@@H]3[C@H](COC[C@@H](O)CN3S(=O)(=O)c3cccc(Cl)c3)O2)CC1 the results were SIRT5 inh inactive, DENV2 CPE rescue inactive and E-selectin induc inactive.
Screening Cc1noc(C)c1NC(=O)N(C)C[C@H]1Oc2ccc(NC(=O)NC(C)C)cc2CC(=O)N([C@H](C)CO)C[C@H]1C returned SIRT5 inh 20.9 and DENV2 CPE rescue inactive.
`C[C@@H]1CN([C@H](C)CO)C(=O)c2cc(NC(=O)Nc3ccc(C(F)(F)F)cc3)ccc2O[C@H]1CN(C)C(=O)NC1CCCCC1` gave SIRT5 inh inactive, DENV2 CPE rescue 126 and E-selectin induc inactive.
`O=C(Nc1cccc(Cl)c1)Nc1cccc(C(=O)O)c1` gave SIRT5 inh 23 and DENV2 CPE rescue inactive.
CCCNC(=O)N1C[C@@H]2N[C@H](C1)C2c1ccc(-c2ccccc2C)cc1 (some centres undefined) was read as DENV2 CPE rescue 27 and E-selectin induc inactive.
`C[C@H](CO)N1C[C@H](C)[C@@H](CN(C)C(=O)Cc2ccccc2)OCCCC[C@H](C)Oc2ccc(NS(=O)(=O)c3ccc(F)cc3)cc2C1=O` gave DENV2 CPE rescue 126 and E-selectin induc inactive.
C[C@@H]1CN([C@@H](C)CO)C(=O)c2cc(NC(=O)CCC(F)(F)F)ccc2O[C@@H](C)CCCCO[C@@H]1CN(C)C was read as E-selectin induc inactive.
For CCN1[C@@H]2c3ccc(C4=CCCC4)c(=O)n3C[C@@H]2[C@@H](CO)[C@@H]1C(=O)NCCc1ccccc1 the results were SIRT5 inh inactive, DENV2 CPE rescue inactive and E-selectin induc inactive.
O=C(NCCN1CCOCC1)[C@@]1(CCS(=O)(=O)c2ccccc2)N=C(c2ccc(OCCCO)cc2)O[C@H]1c1ccccc1 was read as SIRT5 inh inactive and DENV2 CPE rescue inactive.
COCCNC(=O)C[C@@H]1CC[C@H]2[C@H](COc3ccc(NC(=O)c4cnccn4)cc3C(=O)N2C)O1 was read as SIRT5 inh inactive, DENV2 CPE rescue inactive and E-selectin induc inactive.
For COc1ccc2c3c([nH]c2c1)[C@H](CO)N(C(=O)c1ccc(F)cc1)CC31CN(C(=O)CC2CC2)C1 the results were SIRT5 inh inactive, DENV2 CPE rescue inactive and E-selectin induc inactive.
Screening COc1ccccc1[N+](=O)[O-] returned DENV2 CPE rescue inactive.
For COc1ccc2c3c([nH]c2c1)[C@@H](CO)N(C(=O)Nc1ccc(F)cc1)CC31CN(S(=O)(=O)c2cccc(C)c2)C1 the results were SIRT5 inh inactive, DENV2 CPE rescue inactive and E-selectin induc inactive.
C/C(=N\OCC(=O)Nc1ccc(OC(F)(F)F)cc1)c1ccc2c(c1)OCCO2 was read as SIRT5 inh inactive and DENV2 CPE rescue 108.
O=C(c1ccc(F)cc1)N1CCCCN2[C@H](CO)[C@@H](c3ccc(-c4ccc(F)cc4)cc3)[C@H]2C1 was read as SIRT5 inh inactive and DENV2 CPE rescue inactive.
Cc1ccc([C@@H]2CC=C(C(=O)O)[C@H](c3ccc(Cl)cc3)N2S(=O)(=O)c2ccc(C)cc2)cc1 was read as SIRT5 inh inactive, DENV2 CPE rescue inactive and E-selectin induc inactive.
For C[C@@H]1CN([C@H](C)CO)C(=O)c2cc(NC(=O)Cc3cn(C)c4ccccc34)ccc2O[C@H]1CN(C)Cc1ccc(C(=O)O)cc1 the results were SIRT5 inh inactive, DENV2 CPE rescue inactive and E-selectin induc inactive.
For Cc1ccc(C(=O)Cn2c3[n+](c4ccccc42)CC(O)CS3)cc1 (centres undefined) the results were SIRT5 inh inactive, DENV2 CPE rescue inactive and E-selectin induc inactive.
For CCC(=O)N1CC2(C1)[C@H](c1ccc(-c3cccc(OC)c3)cc1)[C@@H](CO)N2C(C)=O the results were SIRT5 inh inactive, DENV2 CPE rescue inactive and E-selectin induc inactive.
For C[C@@H]1CN([C@@H](C)CO)C(=O)c2cc(NC(=O)C3CCCCC3)ccc2O[C@H]1CN(C)C(=O)NC1CCCCC1 the results were SIRT5 inh inactive, DENV2 CPE rescue inconclusive and E-selectin induc inactive.
For Cc1noc(C)c1S(=O)(=O)Nc1ccc2c(c1)C(=O)N([C@@H](C)CO)C[C@@H](C)[C@@H](CN(C)Cc1ccc3c(c1)OCO3)O2 the results were SIRT5 inh inactive, DENV2 CPE rescue 32 and E-selectin induc 33.
O=C(Nc1ccccc1)N1CCCCN2[C@H](CO)[C@@H](c3ccc(-c4ccccc4)cc3)[C@@H]2C1 was read as SIRT5 inh inactive, DENV2 CPE rescue inactive and E-selectin induc inactive.
For COc1ccc(C#Cc2ccc([C@H]3[C@H](CO)N4CCCCN(S(=O)(=O)c5ccccc5)C[C@@H]34)cc2)cc1 the results were SIRT5 inh inactive, DENV2 CPE rescue inactive and E-selectin induc inactive.
`CS(=O)(=O)N1CC2(C1)[C@H](c1ccccc1)[C@H](CO)N2CC1CCCC1` gave SIRT5 inh inactive, DENV2 CPE rescue inactive and E-selectin induc inactive.
Screening CNC[C@H]1Oc2cc(C#CCN(C)C)ccc2S(=O)(=O)N([C@H](C)CO)C[C@H]1C returned SIRT5 inh inactive, DENV2 CPE rescue inactive and E-selectin induc inactive.
